Calls of active or inactive are those of the source. The rule behind the calls is not given here.
Tests used:
Mus musculus [1] = experiment: Analgesic activity in sc dosed mouse assessed as inhibition of acetic acid-induced writhing measured at 30 to 60 mins; type: functional, organism-based
Mus musculus [2] = experiment: Analgesic activity in sc dosed mouse assessed as inhibition of acetic acid-induced writhing; type: functional
In short: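 Test agents were given to mice by subcutaneous injection, and doses were expressed in mg/kg. The ED50 was derived from the dose-response data and reported with 95% confidence limits.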

Mus musculus [3] = experiment: Analgesic activity in sc dosed mouse assessed as inhibition of acetic acid-induced writhing in presence of 10 mg/kg naloxone; type: functional, organism-based; design: dose 10 mg/kg; conditions: at 10 mg/kg
Mus musculus [4] = species: Mus musculus; experiment: Toxicity in mouse assessed as scratching at injection site at 1 mg/ml; type: organism-based; conditions: in vivo
Mus musculus [5] = experiment: Analgesic activity in sc dosed mouse assessed as peak inhibition of acetic acid-induced writhing measured at 5 to 15 mins; type: functional, organism-based
Mus musculus [6] = experiment: Analgesic activity in mouse assessed as inhibition of acetic acid-induced writhing at 100 mg/kg, sc; type: functional, organism-based; design: dose 100 mg/kg

SMILES | inhibition (Mus musculus [1]) | ED50 (Mus musculus [2]) [mg/kg] | inhibition (Mus musculus [3]) | Activity (Mus musculus [4]) | inhibition (Mus musculus [5]) | inhibition (Mus musculus [6])
CCC(=O)O[C@](Cc1ccccc1)(c1ccccc1)[C@H](C)CN | Active | 25 | inactive | Toxic | Active | 
CCC(=O)OC(Cc1ccccc1)(c1ccccc1)C(C)CN.Cl (racemic) | Active | 51 | inactive | Toxic | Active | 
CCC1=NCC(C)C(Cc2ccccc2)(c2ccccc2)O1 (racemic) |  |  |  |  |  | inactive
CCC(=O)O[C@](Cc1ccccc1)(c1ccccc1)[C@H](C)CN(C)C [PROPOXYPHENE] |  | 6.9 |  |  |  | 

From ChEMBL document CHEMBL3243985, “Synthesis of two metabolites of (+)-propoxyphene” (J Med Chem, 1977)
